According to ChEMBL document CHEMBL1123879, “Synthesis and antiarrhythmic activity of novel 3-alkyl-1-[omega-[4-[(alkylsulfonyl)amino]phenyl]-omega- hydroxyalkyl]-1H-imidazolium salts and related compounds” (J Med Chem, 1987):

Columns and labels:
[1] = organism: Canis familiaris; test: Concentration that causes 20% increase in ADP95 (action potential duration at 95% repolarization) was determined on isolated canine cardiac Purkinje fibers at a concentration range 0.01-10 uM; assay type: functional, Canis lupus familiaris, Purkinje fiber
In short: (§1)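 Canine cardiac Purkinje fibres in gassed physiological saline (95% O2–5% CO2, pH 7.35–7.40) at 36 ± 0.5 °C. Paced at 1.0 Hz with 2 ms pulses at twice diastolic threshold. Intracellular microelectrode recording after up to 1 h of stabilisation; 30 min exposure per concentration; one compound per fibre, with vehicle controls. Readout is concentration giving a 20% change in APD95, or maximal APD95 change; log mean with 90% CI when n > 2.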

[2] = organism: Canis familiaris; test: Maximum observed change in FRP from control was determined in isolated canine ventricular muscle fibers at a concentration of 100 uM; assay type: functional, Canis lupus familiaris, Muscle tissue
In short: (§2)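 Canine right ventricular papillary muscle strips superfused with O2/CO2-gassed saline at 36 ± 0.5 °C. Bipolar electrogram recording. Stimulated at 4× diastolic threshold (2 ms pulses), equilibrated 60 min. FRP measured at 1000 ms cycle length by S2 after every tenth S1 at shortening intervals. Cumulative concentrations; one compound per strip, with vehicle controls. Readout is concentration giving a 20% FRP change, or maximal change; log mean with 90% CI when n > 2.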

[3] = organism: Canis familiaris; test: (§3) Concentration that causes 20% increase in functional refractory period (FRP) was determined on isolated canine ventricular muscle fibers; conditions: Canis lupus familiaris; Muscle tissue; in short: as §2
[4] = organism: Canis familiaris; test: Maximum observed change in ADP95 from control value was determined in isolated canine cardiac uM; assay type: functional, Canis lupus familiaris; in short: as §1
[5] = organism: Canis familiaris; test: (§4) Concentration that causes 20% increase in ADP95 (action potential duration at 95% repolarization) was determined on isolated canine cardiac Purkinje fibers; assay type: functional, Canis lupus familiaris, Purkinje fiber; in short: as §1
[6] = organism: Canis familiaris; test: as §3; parameters: species or system Canis lupus familiaris, Muscle tissue; in short: as §2
[7] = test system: Canis familiaris; test: In vivo intraduodenal activity in mongrel dogs was assessed by % change in blood pressure (10 mg/kg administered intradermally); assay type: functional, Canis lupus familiaris, Artery; conditions: in the assay text read “intraduodenally” for “intradermally”
In short: (§5)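 Healthy dogs (8–20 kg) of either sex, pentobarbital 30 mg/kg iv, ventilated, temperature held at 36 ± 0.5 °C. Compound given intraduodenally as suspension in 0.5% tragacanth. HR, BP and FRP measured at 45 min postdose; second dose if FRP/conduction change below 12%. Active dose means FRP change ≥ 12%; HR and BP given as % change, mean ± SEM.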

[8] = test system: Canis familiaris; test: In vivo intraduodenal activity in mongrel dogs was assessed by % change in heart rate (10 mg/kg administered intradermally); assay type: functional, Canis lupus familiaris; conditions: in the assay text read “intraduodenally” for “intradermally”; in short: as §5
[9] = organism: Canis familiaris; test: as §4; assay type: functional; conditions: Canis lupus familiaris; Purkinje fiber; in short: as §1
[10] = organism: Canis familiaris; test: Concentration that causes 20% increase in ADP95 (action potential duration at 95% repolarization) was determined on isolated canine cardiac Purkinje fibers at a dose range of 0.01-10 uM; assay type: functional, Canis lupus familiaris, Purkinje fiber; in short: as §1
[11] = test system: Canis familiaris; test: In vivo antiarrhythmic efficacy in a programmed electrical stimulation (PES) model of mongrel dogs reported as number of animals effective at dose range of 0.1-10 mg/kg.; assay type: functional, Canis lupus familiaris, Heart
In short: (§6)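 Mongrel dogs (8–17 kg) with two-stage LAD occlusion 24 h earlier, anesthetized with thiopental 15 mg/kg and ventilated; open chest. PES induces SVT/VF; two control arrhythmias 30 min apart. Compound given as 10-min iv infusion, PES repeated 20 min later, dose escalated while still inducible; noninducibility counts as effective. HR and BP reported as % change at effective dose, mean ± SEM.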

[12] = test system: Canis familiaris; test: In vivo antiarrhythmic efficacy in a programmed electrical stimulation (PES) model of mongrel dogs expressed as percent change in blood pressure at iv dose range of 0.1-10 mg/kg.; assay type: functional, Canis lupus familiaris; in short: as §6
[13] = test system: Canis familiaris; test: In vivo antiarrhythmic efficacy in a programmed electrical stimulation (PES) model of mongrel dogs expressed as minimum effect dose (iv) at iv dose range of 0.1-10 mg/kg.; assay type: functional, Canis lupus familiaris, Heart; in short: as §6
[14] = test system: Canis familiaris; test: In vivo antiarrhythmic efficacy in a programmed electrical stimulation (PES) model of mongrel dogs expressed as percent change in heart rate at iv dose range of 0.1-10 mg/kg.; assay type: functional, Canis lupus familiaris; in short: as §6

SMILES	Max delta FRP [2]	Activity [3]	Max delta APD95 [4]	Activity [5]	Activity [6]	Max delta APD95 ([4]; Canis lupus familiaris)	Activity [9]	further results
CCCCCCC[n+]1ccn(CC(=O)c2ccc(NS(C)(=O)=O)cc2)c1.[Br-]	14%	Not recorded	21%	–	–	–	–	Activity [1]: 9 µM
CC[n+]1ccn(CC(=O)c2ccc(NS(C)(=O)=O)cc2)c1.[Cl-]	26%	–	26%	49.4 µM	28.2 µM	–	–	–
C[n+]1ccn(CCC(=O)c2ccc(NS(C)(=O)=O)cc2)c1.[Cl-]	29%	–	26%	38.3 µM	17.8 µM	–	–	Blood pressure [7]: 6%; Heart rate [8]: -2%
Cc1n(CC(=O)c2ccc(NS(C)(=O)=O)cc2)cc[n+]1C.[Cl-]	32%	–	33%	24.8 µM	14.7 µM	–	–	–
C[n+]1ccn(CC(=O)c2ccc(NS(=O)(=O)C(F)(F)F)cc2)c1	–	Not recorded	–	–	–	Minimal effects	Not recorded	Max delta FRP ([2]; Canis lupus familiaris, Muscle tissue): Minimal effects
C[n+]1ccn(CC(O)c2ccc(NS(C)(=O)=O)cc2)c1 (centres undefined)	24%	–	55%	0.6 µM	8.7 µM	–	–	–
Cc1c(C)[n+](C)c(C)n1CC(=O)c1ccc(NS(C)(=O)=O)cc1.[Cl-]	26%	–	–	–	15.8 µM	Minimal effects	Not recorded	–
CC[n+]1ccn(CC(O)c2ccc(NS(C)(=O)=O)cc2)c1.[Cl-] (centres undefined)	26%	–	65%	6.2 µM	28.2 µM	–	–	–
CC(C)[n+]1ccn(CC(=O)c2ccc(NS(C)(=O)=O)cc2)c1.[Cl-]	14%	Not recorded	–	–	–	Minimal effects	Not recorded	–
CCS(=O)(=O)Nc1ccc(C(O)Cn2cc[n+](C)c2)cc1.[Cl-] (centres undefined)	27%	–	27%	30 µM	14.5 µM	–	–	–
CC(C)[n+]1ccn(CC(O)c2ccc(NS(C)(=O)=O)cc2)c1 (centres undefined)	–	Not recorded	–	–	–	Minimal effects	Not recorded	–
CCCCCCC[N+](CC)(CC)CCCCc1ccc(Cl)cc1.O=P([O-])(O)O [CLOFILIUM PHOSPHATE]	7%	Not recorded	39%	–	–	–	–	Blood pressure [7]: -4%; Activity [10]: 0.26 µM; Heart rate [8]: -18%; No. effective [11]: 7; Blood pressure [12]: 2%; Min effective dose [13]: 0.63; Heart rate [14]: -12%
C[n+]1ccn(CCC(O)c2ccc(NS(C)(=O)=O)cc2)c1.[Cl-] (centres undefined)	20%	–	–	–	100 µM	Minimal effects	Not recorded	–
